This is an account of results in ChEMBL document CHEMBL1134326, “C-16 artemisinin derivatives and their antimalarial and cytotoxic activities: syntheses of artemisinin monomers, dimers, trimers, and tetramers by nucleophilic additions to artemisitene” (J Med Chem, 2001).

Data set [1] in a line: Therapeutic index(TI) as IC50 of vero cells to that of EC50. It is filed as cell-based, Cricetulus griseus. The settings on record: chinese hamster, read-out: Ti.
In data set [2] the test system is Plasmodium falciparum. Put plainly: Antimalarial activity against Plasmodium falciparum. It is filed as functional, organism-based. An outline of the steps:
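P. falciparum K1 (multidrug-resistant), asexual erythrocytic stage kept in continuous in vitro culture; microculture radioisotope method after Desjardins. EC50 is the concentration giving 50% reduction in parasite growth, measured as [3H]hypoxanthine uptake. Artemisinin and dihydroartemisinin served as standards.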

Data set [3] concerns BC. Description: Cytotoxicity against BC cells. It is filed as functional, cell-based. To be noted: Homo sapiens. An outline of the steps: (§1)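 Colorimetric cytotoxicity assay after Skehan on KB, BC and vero cell lines. Maximum concentration tested 130 µM. Ellipticine was the positive control. IC50 is reported in µM.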
The subject of data set [4] is Vero. Description: Cytotoxicity against vero cells. It is filed as functional, cell-based. To be noted: Chlorocebus sabaeus. An outline of the steps: as §1
Data set [5] in a line: Cytotoxicity against KB cells. It is filed as functional, cell-based. To be noted: Homo sapiens. In a few lines: as §1
Data set [6] can be described thus: Therapeutic index (TI) determined as IC50 of vero cells to that of EC50. To be noted: plasmodium falciparum, read-out: TI. It is filed as cell-based.
For data set [7], the system named is BC. Description: Cytotoxicity against BC cells. It is filed as functional, cell-based. The settings on record: Homo sapiens. In a few lines:
as §1

Data set [8] relates to KB. Description: Cytotoxicity against KB cells. To be noted: Homo sapiens. It is filed as functional, cell-based. In a few lines:
as §1

Turning to `CCCCCCC1(CC2C(=O)OC3OC4(C)CCC5C(C)CCC2C35OO4)C(=O)OC2OC3(C)CCC4C(C)CCC1C24OO3` (stereo not given), in data set [1], the selectivity ratio is 5. Also, in data set [2], a half-maximal effect (EC50) was put at 5 nM. Besides, the results for the half-maximal inhibitory concentration (IC50) in data set [3], in data set [4] and in data set [5] were 1300 nM, 2.5 µM and 4 µM, respectively.
Turning to `CCCC[C@H]1C(=O)O[C@@H]2O[C@]3(C)CC[C@H]4[C@H](C)CC[C@@H]1[C@@]24OO3`, the selectivity ratio in data set [6] is above 1.2. In addition, the IA result in data set [7] and in data set [8] was “Cytotoxic” in each case. Moreover, in data set [2], it took 11.3 nM to reach a half-maximal effect (EC50). In addition, in data set [4], the concentration for half-maximal inhibition (IC50) (in general, the point on the concentration scale where inhibition reaches its midpoint) was above 130 µM.
Regarding `CCCCC[C@H]1C(=O)O[C@@H]2O[C@]3(C)CC[C@H]4[C@H](C)CC[C@@H]1[C@@]24OO3`, in data set [6], the selectivity ratio is above 1.5. Moreover, the IA entry in data set [7] and in data set [8] was “Cytotoxic” in each case. Besides, in data set [2], the EC50 (as a rule, the concentration giving half of the maximal effect) came out at 8.9 nM. In data set [4], this compound displayed an IC50 above 130 µM.
`CCCCC1(CC2C(=O)OC3OC4(C)CCC5C(C)CCC2C35OO4)C(=O)OC2OC3(C)CCC4C(C)CCC1C24OO3` (stereo not given): the selectivity ratio in data set [6] was above 3. Moreover, the IA entry in data set [7] and in data set [8] was “Cytotoxic” throughout. Besides, it took 4.3 nM to reach a half-maximal effect in data set [2] (EC50). In data set [4], this compound returned an IC50 above 130 µM.
With `C[C@@H]1CC[C@H]2C(CCC(=O)c3ccccc3)C(=O)O[C@@H]3O[C@]4(C)CC[C@@H]1C32OO4` (stereo not given in full), the selectivity ratio in data set [6] is above 1. Also, the IA entry in data set [7] and in data set [8] was “Cytotoxic” each time. For the same compound, in data set [2], the concentration giving a half-maximal response (EC50) stood at 12.8 nM. Further, the IC50 in data set [4] is above 130 µM.
In the case of `C[C@@H]1CC[C@H]2C(CCC(=O)c3ccc[nH]3)C(=O)O[C@@H]3O[C@]4(C)CC[C@@H]1[C@]32OO4` (stereo not given in full), the selectivity ratio in data set [6] was above 5.2. Also, the IA result in data set [7] and in data set [8] was “Cytotoxic” in each case. Also, in data set [2], a half-maximal response (EC50) required 24.8 nM. This compound also registered a concentration for half-maximal inhibition (IC50) in data set [4] above 130 µM.
Take `C[C@@H]1CC[C@H]2[C@@H](Cc3cccc(F)c3)C(=O)O[C@@H]3O[C@]4(C)CC[C@@H]1[C@]32OO4`: the selectivity ratio in data set [6] stood at 6.3. Moreover, the IA result in data set [7] and in data set [8] was “Cytotoxic” in each case. In data set [2], the EC50 is 20.7 nM. For the same compound, in data set [4], the IC50 was above 130 µM.
Regarding `COC(=O)C(C)(C)CC1C(=O)O[C@@H]2OC3(C)CC[C@H]4[C@H](C)CC[C@@H]1[C@@]24OO3` (single isomer, unassigned), in data set [6], the selectivity ratio is above 5. The IA result in data set [7] and in data set [8] was “Cytotoxic” each time. In data set [2], this compound showed a 50% effective concentration (EC50) above 26.1 nM. Further, the IC50 in data set [4] was above 130 µM.
Regarding `CC1CCC2C(CCC(=O)c3ccc[nH]3)C(=O)OC3OC4(C)CCC1C32OO4` (stereo not given), the selectivity ratio in data set [6] was above 1.5. Further, the IA result in data set [7] and in data set [8] was “Cytotoxic” each time. Also, the EC50 in data set [2] is 8.8 nM. The IC50 in data set [4] is above 130 µM.
